Here are results for three compounds from ChEMBL document CHEMBL2169742, “Design, synthesis, and biological evaluation of novel transrepression-selective liver X receptor (LXR) ligands with 5,11-dihydro-5-methyl-11-methylene-6H-dibenz[b,e]azepin-6-one skeleton” (J Med Chem, 2012).

Calls of active or inactive are those of the source. The rule behind the calls is not given here.

Data set [1] in a line: Apparent permeability from apical to basal side of human Caco2 cells at 10 uM. Type of data set: ADME, cell-based. To be noted: Caco-2. Summed up:
(§1)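 Colchicine and ranitidine were low-permeability controls, propranolol the high-permeability control, labetalol the P-gp substrate control.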
(In general: Caco-2 cells form a polarised layer with tight junctions and transporters.)

Data set [2] is described as follows: Metabolic stability in human liver microsomes assessed as compound remaining at 0.1 uM by LC-MS/MS analysis. To be noted: read-out: Stability. Format: ADME, Microsome. The method, boiled down:
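Human liver microsomes were incubated with compound at 0.1 μM. Percent parent remaining was quantified by LC/MS/MS; imipramine, propranolol, terfenadine and verapamil served as controls.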
(In general: Liver microsomes are a subcellular fraction often used to study metabolism.)

The nature of data set [3]: Permeability from apical to basal side of human Caco2 cells at 10 uM. Type of data set: ADME, cell-based. The settings on record: Caco-2, read-out: permeability. The method, boiled down: as §1
In data set [4] the test system is Peritoneal macrophage cell. Nature of the data set: Inhibition of LPS-induced IL-6 production in LXRalpha,LXRbeta-deficient C57BL/6J mouse peritoneal macrophages at 10 uM incubated for 6 hrs prior to LPS-challenge measured after 18 hrs by ELISA. Format: functional, cell-based. The method, boiled down: (§2)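 Thioglycollate-elicited peritoneal macrophages came from 8–10-week LXRα/β-null mice on C57BL/6J background, harvested 4 days post-injection. They were adhered, rested 24 h and plated at 2 × 10⁵/well, then pretreated with compound 6 h before LPS 10 ng/mL. Supernatant mIL-6 was measured by ELISA after 18 h; means ± SE of ≥3 independent measurements, ANOVA.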

In the next data set the target is T1, Liver X receptor (Homo sapiens, UniProt Q13133+P55055).
T1 sequence (Q13133 whole entry): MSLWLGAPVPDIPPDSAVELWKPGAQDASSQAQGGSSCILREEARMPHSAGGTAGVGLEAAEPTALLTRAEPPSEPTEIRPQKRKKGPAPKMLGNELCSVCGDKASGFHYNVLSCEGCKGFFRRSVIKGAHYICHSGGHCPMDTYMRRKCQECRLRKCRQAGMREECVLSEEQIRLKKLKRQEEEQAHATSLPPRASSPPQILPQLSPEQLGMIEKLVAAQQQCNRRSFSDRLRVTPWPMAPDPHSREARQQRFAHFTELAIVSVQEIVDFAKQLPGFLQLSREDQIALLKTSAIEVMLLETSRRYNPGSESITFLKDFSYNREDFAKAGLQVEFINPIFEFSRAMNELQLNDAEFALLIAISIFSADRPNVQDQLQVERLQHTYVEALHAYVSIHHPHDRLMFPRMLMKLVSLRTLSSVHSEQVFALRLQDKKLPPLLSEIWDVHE
T1 sequence (P55055 whole entry): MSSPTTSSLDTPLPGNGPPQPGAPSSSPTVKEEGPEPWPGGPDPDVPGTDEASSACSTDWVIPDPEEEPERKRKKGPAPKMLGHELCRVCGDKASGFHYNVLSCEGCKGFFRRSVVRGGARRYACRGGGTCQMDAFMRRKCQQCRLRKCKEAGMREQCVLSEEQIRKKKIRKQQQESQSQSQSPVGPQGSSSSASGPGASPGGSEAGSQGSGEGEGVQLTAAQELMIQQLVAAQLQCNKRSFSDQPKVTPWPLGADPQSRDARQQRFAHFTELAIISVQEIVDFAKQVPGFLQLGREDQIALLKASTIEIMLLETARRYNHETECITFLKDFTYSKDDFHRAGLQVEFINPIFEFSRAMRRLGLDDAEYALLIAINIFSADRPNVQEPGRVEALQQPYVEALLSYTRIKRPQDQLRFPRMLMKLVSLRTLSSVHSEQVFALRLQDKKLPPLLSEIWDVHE
Put plainly: Transrepressional activity at LXR in human TPA-activated THP1 cells assessed as inhibition of LPS-induced IL6 production incubated for 6 hrs prior to LPS-challenge measured after 18 hrs by ELISA. Format: cell-based. To be noted: thp-1. On the technique in general: In an ELISA, binding on a coated surface is turned into a signal by an enzyme label.

The nature of data set [5]: Transrepressional activity at LXR in C57BL/6J mouse peritoneal macrophages assessed as inhibition of LPS-induced IL-6 mRNA expression at 10 uM incubated for 6 hr prior to LPS-challenge measured after 18 hrs by RT-PCR analysis. The method, boiled down: (§3)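 Thioglycollate-elicited peritoneal macrophages (wild-type C57BL/6J or LXRα-null, 8–10 weeks) were plated at 4 × 10⁶/well and pretreated with compound 6 h before LPS 100 ng/mL. Cells were harvested after 18 h. il-6 and il-1β mRNA were measured by real-time quantitative PCR, normalized to GAPDH.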

Data set [6] has as its target T2, Oxysterols receptor LXR-beta (Homo sapiens, UniProt P55055).
T2 sequence (P55055 whole entry): T1 sequence (P55055 whole entry)
Nature of the data set: Transactivational agonist activity at human LXRbeta transfected in HEK293 cells expressing CMX-Gal4N assessed as luciferase activity after 16 hrs by reporter gene assay. Type of data set: cell-based. Summed up: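 Gal4-hLXRα or Gal4-hLXRβ chimera (15 ng) cotransfected with tk-MH100×4-luc reporter (50 ng) and CMX-β-gal (10 ng) into HEK293 cells by calcium phosphate. Luciferase was normalized to β-gal, in triplicate.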

Data set [7] in a line: Induction of LPS-induced IL-6 production in LXRalpha,LXRbeta-deficient C57BL/6J mouse peritoneal macrophages at 10 uM incubated for 6 hrs prior to LPS-induction measured after 18 hrs by ELISA. To be noted: peritoneal macrophage cell. Format: cell-based. Summed up: as §2
Data set [8] has as its target T2, Oxysterols receptor LXR-beta. Nature of the data set: Transactivational agonist activity at human LXRbeta transfected in HEK293 cells expressing CMX-Gal4N assessed as luciferase activity after 16 hrs by reporter gene assay relative to N-(4-(1,1,1,3,3,3-hexafluoro-2-hydroxypropan-2-yl)phenyl)-N-methylbenzamide. Format: cell-based. To be noted: read-out: Efficacy.

The nature of data set [9]: Transrepressional activity at LXR in C57BL/6J mouse peritoneal macrophages assessed as inhibition of LPS-induced IL-1beta mRNA expression at 10 uM incubated for 6 hr prior to LPS-challenge measured after 18 hrs by RT-PCR analysis. Summed up:
as §3

Data set [10] concerns Peritoneal macrophage cell. Put plainly: Inhibition of LPS-induced IL-6 mRNA expression in LXRalpha-deficient C57BL/6J mouse peritoneal macrophages at 10 uM incubated for 6 hrs prior to LPS-challenge measured after 18 hrs by RT-PCR analysis. Type of data set: functional, cell-based. The method, boiled down: as §3
In data set [11] the test system is Peritoneal macrophage cell. Put plainly: Inhibition of LPS-induced IL-1beta mRNA expression in LXRalpha-deficient C57BL/6J mouse peritoneal macrophages at 10 uM incubated for 6 hrs prior to LPS-challenge measured after 18 hrs by RT-PCR analysis. Format: functional, cell-based. The method, boiled down: as §3
For data set [12], the target named is T3, Oxysterols receptor LXR-alpha (Homo sapiens, UniProt Q13133).
T3 sequence (Q13133 whole entry): T1 sequence (Q13133 whole entry)
Put plainly: Transactivational agonist activity at human LXRalpha transfected in HEK293 cells expressing CMX-Gal4N assessed as luciferase activity after 16 hrs by reporter gene assay relative to N-(4-(1,1,1,3,3,3-hexafluoro-2-hydroxypropan-2-yl)phenyl)-N-methylbenzamide. Format: cell-based. To be noted: read-out: Efficacy.

Data set [13] has as its target T3, Oxysterols receptor LXR-alpha. Nature of the data set: Transactivational agonist activity at human LXRalpha transfected in HEK293 cells expressing CMX-Gal4N assessed as luciferase activity after 16 hrs by reporter gene assay. Type of data set: cell-based.
Data set [14] is described as follows: Induction of LPS-induced IL-6 production in LXRalpha,LXRbeta-deficient C57BL/6J mouse peritoneal macrophages at 3 uM incubated for 6 hrs prior to LPS-induction measured after 18 hrs by ELISA. Format: cell-based. To be noted: peritoneal macrophage cell. Summed up:
as §2

As for `C=C1c2ccccc2C(=O)N(C)c2ccc(O)cc21`, the results for the Papp A→B at 10 µM in [1] and in data set [3] were ≥ 20 ×10⁻⁶ cm/s and 84.3 ×10⁻⁶ cm/s, respectively. Moreover, in [2], the remaining at 0.1 µM amounted to 87.8%.

By IC50 is commonly meant the concentration that inhibits the measured activity by half. In general, EC50 refers to the concentration giving half of the maximal effect. On to `C=C1c2ccccc2C(=O)N(C)c2ccc(C(O)(C(F)(F)F)C(F)(F)F)cc21`, for which the inhibition result in data set [4], in data set [10] and in data set [11] was “inactive” in each case. In addition, the IC50 on Liver X receptor was 5800 nM. For the same compound, the inhibition result in data set [5] and in [9] was “Active” each time. Also, the EC50 in data set [6] was 770 nM; in data set [13] it was 1700 nM. For the same compound, the Activity result in [7] is recorded as “Toxic”. Also, the Emax in [8] stood at 73%; in data set [12] it was 45%.

For the compound `O=S(=O)(c1ccccc1)N(CC(F)(F)F)c1ccc(C(O)(C(F)(F)F)C(F)(F)F)cc1` [T091317], the Emax amounted to 118% in data set [8] and 124% in data set [12]. Further, the Activity result in [14] is reported as “Toxic”.
